HSF1 inh: HSF1 inhibition; NIH3T3-HGL HSE-luciferase, MG132-induced, luminescence 8 h; active compounds read low; activity change, negative = inhibition, % at 7.5 µM (by protocol); 0.77% of 300,000 active; AID 2098;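 active means more than half of replicate wells show activity change below -50%, luminescence cut by over half; inconclusive means some wells, but at most half, below -50%; inactive means no replicate well below -50%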;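 further: luciferase reports HSF-1 transcriptional activity via heat shock element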
CHT inh: human CHT choline transport inhibition. B-score at 10 µM. 0.86% of 310,000 active. CHT-expressing cells, membrane potential dye, choline response; active compounds read low. Q9GZV3. AID 488975;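 active means B-score over 3 SD under the library average, and starting fluorescence ratio not unusually high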;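 further: choline stimulus applied at its EC90 after an EC20 pre-addition; B-score computed on integrated fluorescence ratio after choline addition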
Target sequence (Q9GZV3 whole entry, looked up): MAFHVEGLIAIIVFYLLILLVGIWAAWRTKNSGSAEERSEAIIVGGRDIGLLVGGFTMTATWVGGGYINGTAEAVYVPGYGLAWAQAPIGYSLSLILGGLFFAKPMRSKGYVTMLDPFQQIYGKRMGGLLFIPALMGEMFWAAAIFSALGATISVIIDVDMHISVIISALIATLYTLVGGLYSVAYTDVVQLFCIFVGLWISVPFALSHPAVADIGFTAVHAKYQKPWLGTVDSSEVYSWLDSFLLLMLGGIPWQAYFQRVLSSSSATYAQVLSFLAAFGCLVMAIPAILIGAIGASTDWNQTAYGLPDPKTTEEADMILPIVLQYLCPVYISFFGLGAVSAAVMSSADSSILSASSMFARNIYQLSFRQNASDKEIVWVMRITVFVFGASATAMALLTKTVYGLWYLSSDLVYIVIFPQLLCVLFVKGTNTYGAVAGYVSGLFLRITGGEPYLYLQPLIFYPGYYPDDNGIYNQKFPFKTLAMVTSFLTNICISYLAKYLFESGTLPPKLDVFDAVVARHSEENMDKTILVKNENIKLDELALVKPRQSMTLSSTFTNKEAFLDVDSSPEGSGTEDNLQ
Hep lipid drop: hepatic lipid droplet formation modulation. AML12 mouse hepatocytes, oleate lipid droplets, BODIPY imaging. inhibition, % at 6.5 µM. 0.4% of 240,000 active;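 active means lipid droplet intensity inhibited by at least 50%, with more than 500 cells counted; inconclusive means wells with under 300 cells, treated as cytotoxic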
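Material – AML12 mouse liver cells · Also added – oleate loading, 100 µM · Compound dosing – 6.5 µM single-point dosing · Times – overnight treatment with compound plus oleate · Measured by – fluorescence imaging, 20x objective, two fields per well · Read-out – percent inhibition of filter-corrected integrated lipid droplet intensity per well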
CHT PAM: allosterically activates the human high affinity choline transporter. Q9GZV3. CHT-expressing cells, membrane potential dye, choline EC20; active compounds read high; LV-AA mutant CHT in HEK293 cells. B-score at 10 µM. 0.49% of 310,000 active;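 active means initial fluorescence not abnormally high and integrated response B-score, plate-corrected, over 3 SD above library mean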
HSF-1 act: increases HSF-1 driven luciferase reporter signal. NIH3T3-HGL HSF-1 luciferase reporter, MG132, 8 h; 100% = twice DMSO control signal. activation, % at 9 µM. 1.7% of 300,000 active. AID 504408;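 active means mean replicate activation of at least 50% with a set share of replicates each reaching 50%; inconclusive means only one of those two conditions met; inactive means mean below 50% and too few replicates reaching it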
PHOSPHO1 inh: inhibitors of human PHOSPHO1 phosphatase | Q8TCT1 | recombinant PHOSPHO1, absorbance phosphatase assay | inhibition, % at 13.3 µM | 1.1% of 290,000 active | AID 1565; in the data active means inhibition above about 60%
CHT activ conf: confirmation of human choline transporter (CHT) activators; activation, % at 10 µM; 91% of 2,500 active; shares compounds with CHT PAM; AID 504833; CHT-expressing cells, membrane potential dye fluorescence (FDSS); % of choline EC20–EC90 response window; HEK293 expressing CHT LV-AA mutant; choline added at its EC20;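 active means primary screen active, with duplicate mean activation above negative control mean plus 3 SD, cut at about 11% in these data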
HEK293 MP dye: counter-screen for CHT activators: effect in parental HEK293 cells | 62% of 2,500 active | AID 623908 | ratio readout change at 10 µM, hits read low | shares compounds with CHT PAM | membrane potential dye fluorescence (FDSS); measured after EC20 choline addition;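 active means duplicate-averaged ratio beyond 3 SD from buffer wells, up or down, though filed actives are nearly all decreases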
Large screens that a line does not name were inactive (follow-up assays come after a bar, where shown). In the library only some 4.9% were active in any assay of this set; here they are far more common.

CN(Cc1cccnc1)C(=O)c1cc(COc2ccc3c(c2)CCCC3)on1	none | CHT activ conf inactive | HEK293 MP dye inactive
CCn1c(SCCN2CCOCC2)nc2c1c(=O)n(C)c(=O)n2C	none | CHT activ conf 48.7 | HEK293 MP dye -38.3
COc1ccc(CC2(C)OC(c3ccc(C)cc3)=NN2C(C)=O)cc1 (configuration not stated)	none (no result: HSF1 inh, HSF-1 act)
CC(=O)c1cccc(OCc2cc(C(=O)N(C)Cc3cnccn3)no2)c1	none
O=C1C2C3C=CC(C4CC34)C2C(=O)N1/N=C/c1ccc(-c2ccc([N+](=O)[O-])cc2)o1 (configuration not stated)	none
O=C(COc1ccc(/C=N/NC(=O)c2ccccc2Br)cc1)Nc1ccccc1	none (no result: PHOSPHO1 inh)
CCn1c2ccccc2c2nn(C)c(=N)nc21	CHT PAM 7.2 | CHT activ conf 66 | HEK293 MP dye -70
O=C(Nc1c2c(nn1-c1cccc(Cl)c1)CS(=O)C2)c1ccc2c(c1)OCO2 (configuration not stated)	none
Cc1cc(OCC(=O)NC2CC(C)(C)NC(C)(C)C2)c2c(C)c(C)c(=O)oc2c1	CHT PAM 9.2 | CHT activ conf 49 | HEK293 MP dye -48
CCCc1cc(=O)oc2cc(OCC(=O)NCCCn3ccnc3)ccc12	none | CHT activ conf 51.7 | HEK293 MP dye -30.9
Cc1cccn2c(CN3CCNC(=O)CC3)c(C(=O)N(C)CCc3ccccc3)nc12	none | CHT activ conf inactive | HEK293 MP dye inactive
O=C1NC(=S)N/C1=C/c1cccc([N+](=O)[O-])c1O	none (no result: Hep lipid drop)
CN(CC(=O)Nc1cccc(F)c1)C(=O)CN1C(=O)NC2(CCCCC2)C1=O	none (no result: Hep lipid drop, PHOSPHO1 inh)
CCOc1ccc(/C=C2/SC(=S)N(CCC(=O)Nc3ccc(C(=O)O)cc3)C2=O)cc1	none
CC[n+]1c(C)sc2cc(C)ccc21	none | CHT activ conf 67.5 | HEK293 MP dye -58
CSc1n[nH]c(N)c1S(=O)(=O)c1ccc(Cl)cc1	none
Cc1ccc(C(=O)NNC(=O)c2ccccc2-n2cccc2)cc1	none
Cn1ccnc1-c1ccc(-c2nccn2C)cc1	CHT PAM 10 | CHT activ conf 64 | HEK293 MP dye -76
CCOc1ccc(Cc2c(Cl)nc(SC)nc2N(C)C)cc1	CHT PAM 6.39 | CHT activ conf 27.6 | HEK293 MP dye inactive
COc1ccc(C(C[N+](=O)[O-])c2c(C)cc3ccccn23)c(OC)c1 (configuration not stated)	none
Cc1cc(C)n2nc(C(=O)Nc3ccc(S(=O)(=O)N4CCCCC4)cc3)nc2n1	none | CHT activ conf 21.7 | HEK293 MP dye -23.9
CCN(CC)CCCNC1=C(Cl)C(=O)c2ccccc2C1=O	none | CHT activ conf 61 | HEK293 MP dye -54
COc1ccccc1CNC(=O)C1CCN(S(=O)(=O)c2ccc(-n3cnnn3)cc2)CC1	none
N#Cc1c(NC(=O)CSc2nnnn2C2CCCCC2)sc2c1CCCC2	none (no result: Hep lipid drop)
c1ccc2[nH]c(NCCCN3CCOCC3)nc2c1	CHT PAM 6.4 (no result: Hep lipid drop) | CHT activ conf 38 | HEK293 MP dye -33
Oc1ccccc1N=Nc1nc(-c2ccccc2)c(-c2ccccc2)[nH]1	HSF-1 act 71 | CHT activ conf inactive | HEK293 MP dye inactive
Cc1ccc(-c2c(C(=O)N(C)Cc3ccccc3)oc(=O)c3ccccc23)cc1	none | CHT activ conf 32 | HEK293 MP dye inactive
C1=C(c2ccccc2)Nc2ncnn2C1c1ccccc1 (configuration not stated)	none (no result: Hep lipid drop, PHOSPHO1 inh)
Cc1cccc(C)c1NC(=O)COC(=O)c1cc(=O)c2ccccc2o1	none
Cc1c(OCC(=O)NC2CC(C)(C)NC(C)(C)C2)ccc2c1oc(=O)c1ccccc12	none
CCOCCCN(C(=O)CCC(=O)Nc1cc(C)on1)C(C(=O)NC(C)(C)CC)c1cccc(OC)c1OC (configuration not stated)	none
Cc1cc(OCC(=O)NC2CC(C)(C)NC(C)(C)C2)c2c(C)cc(=O)oc2c1	none | CHT activ conf 66 | HEK293 MP dye -45
Cc1cccc(-n2ncc3c(N(CCO)CCO)ncnc32)c1	none
Cc1cc(=O)oc2c(C(=O)/C=C/c3ccccc3)c(O)ccc12	none
CC(C)(C)c1ccc(C(=O)N2CCC(=O)N(C(COCc3ccccc3)Cc3ccccc3)CC2)cc1 (configuration not stated)	none | CHT activ conf inactive | HEK293 MP dye inactive
CCOc1ccc(-n2c(SCC(N)=O)nc3sc4c(c3c2=O)CCN(C)C4)cc1	none (no result: HSF1 inh, HSF-1 act) | CHT activ conf 38 | HEK293 MP dye -33
O=C(CSc1ncn[nH]1)N/N=C/c1ccc(Br)cc1	none
CCN(CC)C(=O)Cn1cc(S(=O)(=O)CC(=O)N2CCCCCC2)c2ccccc21	none
CCN1CCN(c2cc3c(cc2F)c(=O)c(C(=O)O)cn3C2CC2)CC1	CHT PAM 8.7 | CHT activ conf 54 | HEK293 MP dye -58
CC(C)N1CCC(N2CCN(Cc3cc(F)ccc3-n3cccn3)CC2CCO)CC1 (configuration not stated)	none | CHT activ conf 73 | HEK293 MP dye -55
O=S(=O)(Nn1cnnc1)c1ccc2ccccc2c1	none
COc1ccc(CCNC(=O)C2CCN(Cc3nc(-c4cccc(Cl)c4)oc3C)CC2)cc1OC	none | CHT activ conf 30 | HEK293 MP dye -36
Cc1cc(N2CCCCC2)nc2c(C)cccc12	none
O=C1c2ccccc2C(=O)N1CCCCSc1nc2ccccc2c(=O)n1CCCN1CCOCC1	none | CHT activ conf 35 | HEK293 MP dye inactive
O=C(CSc1ccc2nnc(-c3cccnc3)n2n1)N1CCOCC1	CHT PAM 7.1 (no result: Hep lipid drop) | CHT activ conf 30 | HEK293 MP dye -26
CCn1c(/C=C/Nc2ccccc2)[n+](CC)c2cc(Cl)c(Cl)cc21	CHT PAM 6.96 | CHT activ conf 32.8 | HEK293 MP dye -36.9
CN(Cc1cccc2ccccc12)C(=O)c1cc(COc2c(F)cccc2F)on1	none | CHT activ conf 40.1 | HEK293 MP dye inactive
O=C(CC1C=Cc2ccccc2N1C(=O)c1ccccc1)c1ccccc1 (configuration not stated)	CHT PAM 10, HSF-1 act 71 | CHT activ conf 26 | HEK293 MP dye inactive
Cc1cc(NC(=O)CSc2ccc3nnc(-c4cccnc4)n3n2)no1	CHT PAM 9.3 (no result: Hep lipid drop) | CHT activ conf 49 | HEK293 MP dye -42
COc1ccc(-c2nc(CN3CCC(C(=O)N4CCc5ccccc54)CC3)c(C)o2)cc1OC	none (no result: Hep lipid drop) | CHT activ conf 39 | HEK293 MP dye -38
COc1ccc(C2c3cc(OC)c(OC)cc3CCN2C(=O)c2cccc([N+](=O)[O-])c2)cc1OC (configuration not stated)	none | CHT activ conf 29 | HEK293 MP dye inactive
